HePTP inh: human HePTP phosphatase inhibition; hit rate 0.64% among 110,000; inhibition, % at 20 µM; P35236; recombinant HePTP phosphatase activity, OD absorbance; in the data active = inhibition above about 50%;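 also: plate controls were vehicle for no effect and reference inhibitor for full effect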
M1 antag: blocks the rat M1 muscarinic receptor response to acetylcholine. B-score at 10 µM. hit rate 3.4% among 64,000. CHO-M1 cells, Fluo-4 calcium, ACh EC80 antagonist mode; active compounds read low. AID 628. P08482;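 active = calcium fluorescence response, raw or row-and-column corrected B-score, differing from the plate sample mean either way at a set confidence level, mostly lower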
RORa activator: RORA (human) activation; P35398; CHO-K1 Gal4-RORA LBD luciferase reporter, luminescence; percent increase over mock-subtracted basal signal; activation, % at 10 µM; hit rate 1.5% among 65,000;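 active = activation above the mean of all tested compounds plus 3 SD, cut at about 49% in these data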;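 also: 0% = DMSO-treated RORA cells and 100% = added signal equal to DMSO minus mock-transfected cells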
SF1 activator: activators of human nuclear receptor SF-1; hit rate 1.9% among 65,000; AID 522; CHO-K1 Gal4-SF-1 LBD luciferase reporter; % increase over DMSO SF-1-specific signal; Q13285; activation, % at 10 µM;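 active = activation above the mean activation of all tested compounds plus 3 SD, cut at about 50% in these data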
Target sequence (Q13285 whole entry, looked up, the tested form may be a part): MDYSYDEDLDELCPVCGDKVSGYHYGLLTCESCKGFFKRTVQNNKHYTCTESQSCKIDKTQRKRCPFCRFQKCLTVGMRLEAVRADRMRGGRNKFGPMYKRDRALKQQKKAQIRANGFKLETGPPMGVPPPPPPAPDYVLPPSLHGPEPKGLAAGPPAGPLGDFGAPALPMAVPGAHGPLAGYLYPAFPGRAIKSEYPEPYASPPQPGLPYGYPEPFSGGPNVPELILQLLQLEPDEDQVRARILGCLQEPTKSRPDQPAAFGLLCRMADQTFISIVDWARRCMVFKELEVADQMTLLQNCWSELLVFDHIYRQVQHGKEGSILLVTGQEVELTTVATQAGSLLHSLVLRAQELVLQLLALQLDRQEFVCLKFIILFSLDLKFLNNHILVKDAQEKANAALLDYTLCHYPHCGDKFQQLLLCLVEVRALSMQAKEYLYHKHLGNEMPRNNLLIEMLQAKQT
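Assay system: CHO-K1 cells co-transfected with Gal4 DBD–human SF-1 LBD, 5xGal4 luciferase reporter; doses: 10 µM only; incubation: 20 h compound exposure at 37 °C after 1 h cell settling; signal: luciferase light emission; evaluation: percent activation versus DMSO; repeats: one test per compound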
M1 agonist: agonists of M1 muscarinic receptor; CHO-M1 cells, Fluo-4 calcium fluorescence, agonist mode; active compounds read high; B-score at 10 µM; hit rate 3% among 64,000;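 active = fluorescence rise, raw or as B-score row- and column-corrected plate score, outside the 99.7% band of its plate's samples, either direction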
D1 allo mod: allosteric modulators of human D1 dopamine receptor; P21728; HEK293 D1, CRE-luciferase, dopamine EC30 potentiation; actives deviate in either direction; B-score at 10 µM; hit rate 5.9% among 58,000;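 active = luminescence count or its row- and column-corrected plate score outside the 99.7% band of the plate's sample wells, on either side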
Starred values were filed as active, the others as inactive; . = not tested or not shown. An excerpt weighted towards active compounds, which were near 8.2% of everything screened.

SMILES | HePTP inh | M1 antag | RORa activator | SF1 activator | M1 agonist | D1 allo mod
COc1ccc(C(=O)NCCSc2ccccn2)cc1 | 6.8 | 0.25 | 38.6 | 30.0 | 0.0178 | -5.33*
COc1ccc(C(=O)CCNc2ccc3c(c2)OCCO3)cc1 | -1.3 | . | . | . | . | .
O=C(Nc1ccc(Br)cn1)c1ccccc1F | 3.8 | . | . | . | . | .
COc1ccccc1-c1nc(-c2ccc(C)nc2OC)no1 | 5.3 | -0.112 | 39.0 | 74.4* | 0.256 | 0.0213
Cc1ccc(C(=O)Nc2sc3c(c2C(=O)O)CCCCC3)o1 | -8.7 | -0.0994 | 76.8* | 32.9 | 1.48 | -3*
CCCCN1CC(O)=C(c2nc3ccccc3s2)C1=N | 12.9 | 1.41 | 30.2 | 73.7* | -0.215 | 0.983
CCOC(=O)c1c(NC(=O)C2CCCCC2)sc(C(=O)N(CC)CC)c1C | -15.1 | . | . | . | . | .
COCCn1c(SCc2nnc(-c3ccccc3)o2)nc2sc3c(c2c1=O)CCC3 | 1.4 | -0.459 | 17.0 | -12.5 | 0.202 | -4.99*
CCOc1ccc2nc(NC(=O)Cn3cnc4c3c(=O)n(C)c(=O)n4C)sc2c1 | 0.0 | 0.155 | -4.3 | 5.7 | 0.187 | -1.08
Cn1nnc(NC(=O)c2ccco2)n1 | 4.3 | -0.0946 | -1.0 | 22.6 | -0.149 | 0.205
CC(=O)Nc1ccc(NS(=O)(=O)c2ccc(NC(C)=O)cc2)cc1 | 6.9 | . | . | . | . | .
Fc1ccc(C2=Nn3c(nnc3-c3n[nH]c4c3CCC4)SC2)cc1 | 0.5 | 0.238 | -10.3 | -18.5 | -0.122 | -3.03*
CCOc1ccccc1NC(=O)C1CN(S(=O)(=O)c2ccccc2)CCN1S(=O)(=O)c1ccccc1 (stereo not given) | 0.9 | . | . | . | . | .
Cc1cccc(-n2ncc3c(NCCc4ccc(S(N)(=O)=O)cc4)ncnc32)c1 | 3.3 | 0.0927 | 22.2 | 16.4 | -1.62 | -6.95*
COC(=O)c1ccc(-n2nnnc2SCC(=O)NCc2cccc(C(=O)O)c2)cc1 | 8.0 | -0.117 | -8.7 | 4.1 | 0.437 | -0.274
CN(C)S(=O)(=O)c1ccc2nc(NC(=O)c3cccnc3)sc2c1 | 9.0 | -0.00612 | 32.9 | 62.1* | -0.186 | -0.509
Cc1cc(C)n(-c2ccc(C(=O)Nc3nc4ccccc4s3)cc2)n1 | 2.2 | -0.289 | 49.4* | 25.8 | -0.514 | 0.0948
O=C(NC1CCCCC1)c1cc2nc3c(c(C(F)(F)F)n2n1)CCCC3 | 0.4 | 0.302 | 33.7 | 50.4* | -0.0223 | 1.89
O=C(c1ccco1)n1c(=S)nc2ccccn21 | 7.0 | 0.00246 | 76.7* | 32.0 | -0.763 | -0.722
CCOC(=O)c1c(NC(=O)CSc2n[nH]c(-c3ccco3)n2)sc(C)c1C | 9.8 | 0.59 | 22.7 | 6.4 | -0.729 | 6.88*
COc1ccc(CCNC(=O)C2CCN(C(=O)N(C)C)CC2)cc1OC | -8.4 | 0.0134 | 7.3 | -4.0 | 0.559 | 1.53
Cc1cc(C)c(NC(=S)NC(=O)c2ccccc2C)c(C)c1 | -6.4 | . | . | . | . | .
CCOC(=O)CCn1nc(-c2ccc(Cl)cc2)cc1N | 2.3 | -0.00642 | 41.4 | 70.0* | 0.658 | 0.211
Nc1nc(-c2ccc3c(c2)OCCO3)cs1 | 7.8 | 0.0612 | 50.3* | 64.1* | -0.305 | -0.23
CC(=O)c1ccc(N2CCN(CCC#N)CC2)c(F)c1 | 4.9 | 0.668 | -16.3 | -18.6 | -0.448 | 0.291
SMILES | HePTP inh | M1 antag | RORa activator | SF1 activator | M1 agonist | D1 allo mod
CCC(Sc1nc(=O)cc(N)n1CCc1ccccc1)C(=O)Nc1cc(C)on1 (stereo not given) | 11.4 | -0.095 | -14.2 | -9.5 | 0.504 | -5.11*
CCOC(=O)c1sc2nc3n(c(=O)c2c1C)CCC3 | -3.8 | . | . | . | . | .
CC1(C)OC(=O)C(=CNC(Cc2c[nH]c3ccccc23)C(=O)O)C(=O)O1 (stereo not given) | -0.4 | -0.233 | -5.9 | -17.3 | 0.153 | 0.291
Cc1cc(NC(=O)CS(=O)(=O)c2cn(Cc3ccccc3Cl)c3ccccc23)no1 | 6.3 | 3.66* | 2.1 | 11.2 | 0.0806 | 0.268
c1nc(NCC2(N3CCOCC3)CCCCC2)c2ccsc2n1 | -0.2 | 0.0131 | 7.9 | 6.5 | 0.297 | 0.31
Clc1ccc(-n2ncc3c(NCc4cccs4)ncnc32)cc1 | 6.7 | -1.09 | 43.6 | 73.6* | -0.711 | .
C/C=C(/C(=C/C)c1ccc(O)cc1)c1ccc(O)cc1 | 8.7 | 0.165 | -13.5 | -4.9 | 0.862 | 2.32
CC1=C(C(=O)OC2CCC(C)CC2)C(c2ccccc2)NC(=O)N1 (stereo not given) | 3.2 | . | . | . | . | .
COC(=O)c1cc(NC(=O)c2ccc(-c3cccc(Cl)c3C)o2)cc(C(=O)OC)c1 | 4.5 | . | . | . | . | .
Cc1nc(=O)c(-c2ccccc2)c(C)n1-c1ccccc1O | -0.2 | -0.33 | -12.5 | 2.8 | 2.39 | -5.57*
CC(=O)NC12CC3CC(CC(O)(C3)C1)C2 | -9.9 | . | . | . | . | .
Cc1ccc(C(C)C)c(OCCNS(C)(=O)=O)c1 | 5.3 | 0.334 | -17.2 | 15.0 | -0.561 | -0.462
COc1cc(NC(=O)c2cc(OC)c(OC)c(OC)c2)ccc1NC(=O)c1ccco1 | 3.4 | . | . | . | . | .
Cc1nn(CC(=O)Nc2ccc(C(=O)N3CCCC3)cc2)c(=O)c2ccccc12 | -0.3 | 0.433 | -14.9 | -13.7 | 2.01 | 0.825
COCCNC(=O)C(c1ccc(C)o1)N(Cc1ccc(OC)cc1)C(=O)Cn1nnc2ccccc21 (stereo not given) | 5.4 | 0.355 | 1.8 | 8.4 | 0.636 | 0.729
COCCn1c(C)cc(C(=O)CSc2nc3ccccc3o2)c1C | 6.8 | -0.576 | 28.6 | 0.2 | -1.75 | -3.41
Nc1nonc1C(=O)NC(c1ccccc1)c1ccccc1 | -1.4 | 0.0794 | -6.4 | -13.2 | 0.0882 | -0.237
S=C(c1ccc(-c2cccc(Cl)c2)o1)N1CCOCC1 | 13.4 | -0.0101 | 61.1* | 33.6 | -0.692 | -1.02
c1ccc2nc(-c3nc4ccccc4o3)ccc2c1 | -9.1 | -0.494 | -58.3 | -63.8 | -1.65 | -3.95*
O=C(Cc1ccc(F)cc1)NCc1ccccc1 | -8.3 | . | . | . | . | .
CC(C)Oc1ccc(C(=O)Nc2nc3ccccc3s2)cc1 | 96.3* | . | . | . | . | .
COc1ccccc1-n1c(=O)oc2ccc(Cl)cc2c1=O | 7.1 | -1.47 | -9.6 | -1.5 | -2.43 | -2.32*
CCOC(=O)C1CCCN(c2c(NCC3CCCN3CC)c(=O)c2=O)C1 (stereo not given) | 6.7 | -0.195 | -6.1 | -8.6 | 0.0981 | -0.239
CCC1=NN2C(=N)/C(=C/c3ccc(OCc4ccc(Br)cc4)c(OC)c3)C(=O)N=C2S1 | 100.6* | . | . | . | . | .
Cc1csc2ncc(C(=O)Nc3ccc4c(c3)OCCO4)c(=O)n12 | -7.1 | -0.671 | 97.2* | 34.5 | -0.0119 | -0.72
SMILES | HePTP inh | M1 antag | RORa activator | SF1 activator | M1 agonist | D1 allo mod
COc1ccc(CN2CCN(C(=O)c3cccs3)CC2)cc1OC | 2.5 | . | . | . | . | .
O=C1NC(=Nc2ccc(Br)cc2)S/C1=C\c1ccc([N+](=O)[O-])cc1 | -3.7 | . | . | . | . | .
Cc1ccc(NCc2nc3ccccc3n2C)cc1 | 9.9 | 0.174 | 34.5 | 43.1 | -0.39 | -4.06*
COc1cccc(NC(=O)COc2ccccc2C(N)=O)c1 | 1.4 | 1.16 | 14.9 | 62.1* | -0.73 | -0.921
Cc1ccc(CSc2nc(N)c3c4c(sc3n2)CCC4)c(C)c1 | 9.1 | . | . | . | . | .
Cn1c(=O)n(Cc2ccc(Cl)cc2)c(=O)c2c1nc1n2CCN1Cc1ccco1 | 0.1 | -1.05 | 13.8 | 1.8 | -2.31* | 0.171

Source: PubChem (several laboratories)
